# Assay results gathered from unrelated publications.
# Each line is one published result; the experiments were not run side by side. pIC50: −log10 of the molar value.
# ALOX5: Polyunsaturated fatty acid 5-lipoxygenase (ALOX5, Homo sapiens, UniProt P09917)
# murD: UDP-N-acetylmuramoylalanine--D-glutamate ligase (murD, Escherichia coli K-12, UniProt P14900)
# BCKDK: Branched-chain alpha-ketoacid dehydrogenase kinase (BCKDK, Homo sapiens, UniProt O14874)
# PDE8A: High affinity cAMP-specific and IBMX-insensitive 3',5'-cyclic phosphodiesterase 8A (PDE8A, Homo sapiens, UniProt O60658)
# RARG: Retinoic acid receptor gamma (RARG, Homo sapiens, UniProt P13631)
# HDAC8: Histone deacetylase 8 (HDAC8, Homo sapiens, UniProt Q9BY41)
# ABCB1: ATP-dependent translocase ABCB1 (ABCB1, Homo sapiens, UniProt P08183)
# SLC47A2: Multidrug and toxin extrusion protein 2 (SLC47A2, Homo sapiens, UniProt Q86VL8)
# OPRM1: Mu-type opioid receptor (OPRM1, Homo sapiens, UniProt P35372)
# PTPN7: Tyrosine-protein phosphatase non-receptor type 7 (PTPN7, Homo sapiens, UniProt P35236)
SMILES,target,test,test system,setting,pIC50
O=C(NO)c1ccc(NC(=O)C2(c3ccccc3)CCCC2)c(F)c1,"Histone deacetylase 1 (HDAC1, Homo sapiens, UniProt Q13547)","enzyme activity, inhibitor",,,6.74
C=C(C)[C@@H]1CCC(C)=C[C@H]1c1c(O)cc(CCC)cc1O,ALOX5,"enzyme activity in cells, inhibitor",,,5.12
N#Cc1ccc(COc2ccccc2C=NNS(=O)(=O)c2ccc3ccccc3c2)cc1,murD,"enzyme activity, inhibitor, absorbance",,,4.21
C=C(C)[C@@H]1CCC(C)=C[C@H]1c1c(O)cc(CCCCC)cc1O,ALOX5,"enzyme activity in cells, inhibitor",,,< 5.00
CNC(=O)c1cc2c(Oc3ccc(NC(=O)C4(C(=O)Nc5ccc(F)cc5)CC4)cc3)ccnc2cc1OC,"Ephrin type-A receptor 8 (EPHA8, Homo sapiens, UniProt P29322)","enzyme activity, inhibitor, radiometric",,,7.47
CCCCc1nc(Cl)c(CO)n1Cc1ccc(-c2ccccc2-c2nn[nH]n2)cc1,BCKDK,"enzyme activity, inhibitor",,,4.70
O=C1NC(=O)/C(=C/c2ccc(OCCNc3nc4c(cnn4C4CCCC4)c(=O)[nH]3)c(F)c2)S1,PDE8A,"enzyme activity, inhibitor",,,6.70
COc1cc(C[C@H]2C(=O)OC[C@@H]2Cc2ccc(OC)c(OC)c2)ccc1O,PDE8A,"enzyme activity, inhibitor",,,< 4.70
CCCCc1ncc(/C=C(\Cc2cccs2)C(=O)O)n1Cc1ccc(C(=O)O)cc1,BCKDK,"enzyme activity, inhibitor",,,4.12
CC/C=C\C/C=C\C/C=C\C/C=C\C/C=C\CCCC(=O)O,"DNA polymerase (POLA1, Bos taurus, UniProt A0AAA9TD94)","enzyme activity, inhibitor",,,4.49
CC(C)c1cccc2c(/C=C/c3ccccc3)cc(-c3ccc(-c4ccc(C(=O)O)cc4)[nH]3)nc12,RARG,"reporter gene, antagonist",,,< 5.48
O=C(Nc1ccccc1C=NNS(=O)(=O)c1ccc2ccccc2c1)c1cc([N+](=O)[O-])cc([N+](=O)[O-])c1,murD,"enzyme activity, inhibitor, absorbance",,,4.31
N[C@@H](CC(=O)N1CCN(C(c2ccc(F)cc2)c2ccc(F)cc2)CC1)C(=O)N1Cc2ccccc2C1,"Dipeptidyl peptidase 8 (Homo sapiens, UniProt Q6V1X1)","enzyme activity, inhibitor",,,6.89
CSc1ccc(/C=C2/C(C)=C(CC(=O)O)c3cc(F)ccc32)cc1,PDE8A,"enzyme activity, inhibitor",,,< 4.00
CCCc1nc2c(n1Cc1ccc(-c3ccccc3-c3nnn[nH]3)cc1)C(=O)CCCC2,BCKDK,"enzyme activity, inhibitor",,,6.17
O=c1cc(-c2ccc(O)c(O)c2)oc2cc(O)cc(O)c12,HDAC8,"enzyme activity, inhibitor",,,5.16
CC(C)=CCC[C@@]1(C)C(CC[C@H]2[C@]3(C)CC[C@H](O)C(C)(C)O[C@H]3CC[C@@]2(C)O)=C(C)CC[C@H]1O,ABCB1,"transporter efflux, inhibitor, fluorescence",KB-V1,10 min,4.30 to 4.70
CN(C)CCC=C1c2ccccc2CCc2ccccc21,SLC47A2,"transporter uptake, inhibitor, radiometric",HEK293,5 min,< 3.30
O=c1c(O)c(-c2ccc(O)cc2)oc2cc(O)cc(O)c12,HDAC8,"enzyme activity, inhibitor",,,5.11
CCCC[C@H](NC(=O)[C@H](C)c1c(C)[nH]c2ccc(O)cc12)c1ncc(-c2cc3ccccc3nc2OC)[nH]1,OPRM1,cell-free assay,,,5.34
CCCCCCCc1ccc(CCc2cccc(O)c2C(=O)O)cc1,"Histone acetyltransferase KAT2B (KAT2B, Homo sapiens, UniProt Q92831)","enzyme activity, inhibitor, radiometric",,,< 3.70
Cc1cnc(-c2ccc(-c3ccc(NC(=O)Nc4c(F)cc(F)cc4F)cc3F)c3c2C(=O)NC3)[nH]1,"Tyrosine-protein kinase Yes (YES1, Homo sapiens, UniProt P07947)","enzyme activity, inhibitor",,,8.35
C=CC(=O)Nc1cc(Nc2nccc(Nc3cc(Cl)c(F)cc3C(C)(C)O)n2)c(OC)cc1N1CC[C@@H](N(C)C)C1,"Cytochrome P450 2A6 (CYP2A6, Homo sapiens, UniProt P11509)","enzyme activity, inhibitor","human, liver microsomes",,< 4.52
Cc1nccc2c1c(=O)n(C)c1cc(OC[C@@H](N)CC(C)C)c(C#N)cc21,OPRM1,cell-free assay,,,< 4.52
CCN(CC)CCNC(=O)c1c(C)[nH]c(/C=C2\C(=O)Nc3ccc(F)cc32)c1C,ABCB1,"transporter efflux, inhibitor",LLC-PK1,1 h,5.17
Cc1ccc(-c2cc(-c3ccc(-c4ccc(C(=O)O)cc4)[nH]3)nc3c(C(C)C)cccc23)cc1,RARG,"reporter gene, antagonist",,,< 5.48
CN/C(=N/CCSCc1nc[nH]c1C)NC#N,SLC47A2,"transporter uptake, inhibitor, radiometric",HEK293,"5 min, pH 8.5",5.44
CCCCCc1cc(O)c(C/C=C(\C)CCC=C(C)C)c(O)c1,ALOX5,"enzyme activity in cells, inhibitor",,,5.70
O=[N+]([O-])c1ccc(S(=O)(=O)Oc2ccccc2C=NNS(=O)(=O)c2ccc3ccccc3c2)cc1,murD,"enzyme activity, inhibitor, absorbance",,,4.13
CN1CCN(c2ccc(Nc3ncc4cc(C#N)c(=O)n(C5CCCC5)c4n3)cc2)CC1,"Serine/threonine-protein kinase PLK2 (PLK2, Homo sapiens, UniProt Q9NYY3)","enzyme activity, inhibitor",,,5.66
CCCCC1=NC2(CCCC2)C(=O)N1Cc1ccc(-c2ccccc2-c2nnn[nH]2)cc1,BCKDK,"enzyme activity, inhibitor",,,4.48
CN[C@H]1CC[C@@H](c2ccc(Cl)c(Cl)c2)c2ccccc21,PTPN7,"enzyme activity, inhibitor, fluorescence",,,3.96
CCS(=O)(=O)N1CC(CC#N)(n2cc(-c3ncnc4[nH]ccc34)cn2)C1,SLC47A2,"transporter uptake, inhibitor, radiometric",,2 min,4.86
CSCC[C@H](NC(=O)[C@H](Cc1c[nH]c2ccccc12)NC(=O)CNC(=O)[C@H](Cc1ccc(O)cc1)NC(=O)[C@H](C)NC(=O)[C@@H](CCC(=O)O)NC(=O)CN1CCN(CC(=O)O)CCN(CC(=O)O)CCN(CC(=O)O)CC1)C(=O)N[C@@H](CC(=O)O)C(=O)N[C@@H](Cc1cccc2ccccc12)C(N)=O,"Gastrin/cholecystokinin type B receptor (Rattus norvegicus, UniProt P30553)","ligand displacement, radioligand",,,8.72
Cc1ccc(C(=O)Nc2ccc(S(=O)(=O)O)c3cc(S(=O)(=O)O)cc(S(=O)(=O)O)c23)cc1NC(=O)c1cccc(NC(=O)Nc2cccc(C(=O)Nc3cc(C(=O)Nc4ccc(S(=O)(=O)O)c5cc(S(=O)(=O)O)cc(S(=O)(=O)O)c45)ccc3C)c2)c1,PTPN7,"enzyme activity, inhibitor, fluorescence",,,4.52
